The record followed here is article PMC9476207 (ACS Omega, 2022).

Holding throughout (experiment): NCI-60 single-dose antiproliferative screen
Common to all, as to assay type: cell-based

The subject of one assay is SNB-19. To be noted: Homo sapiens, SNB-19, 48 h, read-out: growth percent. In short, it runs like this:
(§1)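 Cells grown in RPMI 1640 with 5% FBS and 2 mM L-glutamine, plated and held 24 h at 37 °C; time-zero plates TCA-fixed. DMSO stocks were diluted in gentamicin-containing medium to a final 10^-5 M, with a DMSO-only control. Exposure 48 h, 5% CO2. Adherent cells TCA-fixed 1 h at 4 °C, stained with 0.4% SRB, solubilised in 10 mM Trizma base, read at 515 nm. Growth percent derived from ODtzero, ODtest and ODctrl.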

The test system of the next assay is NCI-H460. The settings on record: Homo sapiens, NCI-H460, 48 h, read-out: growth percent. In short, it runs like this: (§2)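 NCI-60 protocol. Lines were grown in RPMI 1640 with 5% FBS and 2 mM L-glutamine, plated and incubated 24 h at 37 °C; time-zero plates were TCA-fixed. The test compound was dissolved in DMSO, diluted in medium with 50 μg/mL gentamicin and given once at a final 10^-5 M (DMSO control) for 48 h. Cells were fixed with cold TCA (1 h, 4 °C) and stained with 0.4% SRB in 1% acetic acid for 10 min. Dye was dissolved in 10 mM Trizma base and read at 515 nm. Growth percent was calculated from time-zero, test and control ODs.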

Another assay deals with M14. The settings on record: Homo sapiens, M14, 48 h, read-out: growth percent. In short, it runs like this: as §2
A further assay deals with HCT-15. The settings on record: Homo sapiens, HCT-15, 48 h, read-out: growth percent. In short, it runs like this:
as §2

Another assay relates to OVCAR-3. The settings on record: Homo sapiens, OVCAR-3, 48 h, read-out: growth percent. In short, it runs like this: as §2
For another assay, the system named is UO-31. The settings on record: Homo sapiens, UO-31, 48 h, read-out: growth percent. In short, it runs like this:
as §1

The next assay has as its system MDA-MB-468. The settings on record: Homo sapiens, MDA-MB-468, 48 h, read-out: growth percent. In short, it runs like this:
as §2

For a further assay, the system named is EKVX. The settings on record: Homo sapiens, 48 h, read-out: growth percent. In short, it runs like this:
as §2

The test system of a further assay is A549/ATCC. The settings on record: Homo sapiens, A549, 48 h, read-out: growth percent. In short, it runs like this:
as §2

A further assay concerns OVCAR-8. The settings on record: Homo sapiens, OVCAR-8, 48 h, read-out: growth percent. In short, it runs like this: as §2
The next assay relates to ACHN. To be noted: Homo sapiens, 48 h, read-out: growth percent. In short, it runs like this: as §2
A further assay relates to MOLT-4. To be noted: Homo sapiens, MOLT-4, 48 h, read-out: growth percent. In short, it runs like this:
as §2

A further assay relates to IGROV1. The settings on record: Homo sapiens, IGROV-1, 48 h, read-out: growth percent. In short, it runs like this:
as §2

The subject of another assay is HCC-2998. The settings on record: Homo sapiens, HCC 2998, 48 h, read-out: growth percent. In short, it runs like this: as §2
A further assay has as its system NCI-H226. To be noted: Homo sapiens, NCI-H226, 48 h, read-out: growth percent. In short, it runs like this: as §2
The next assay relates to TK-10. To be noted: Homo sapiens, TK-10, 48 h, read-out: growth percent. In short, it runs like this:
as §1

The next assay relates to HOP-62. To be noted: Homo sapiens, HOP-62, 48 h, read-out: growth percent. In short, it runs like this:
as §2

For another assay, the system named is OVCAR-4. The settings on record: Homo sapiens, OVCAR-4, 48 h, read-out: growth percent. In short, it runs like this: as §2
For a further assay, the system named is COLO205. To be noted: Homo sapiens, COLO 205, 48 h, read-out: growth percent. In short, it runs like this:
as §2

As to `COc1cc(CNC(=O)CCCC/C=C/C(C)C)ccc1OCc1cn(-c2ccccc2Cl)nn1` [14c, (E)-N-(4-((1-(2-Chlorophenyl)-1H-1,2,3-triazol-4-yl)methoxy)-3-methoxybenzyl)-8-methylnon-6-enamide], the activity at 10 µM with SNB-19 turned out to be 89.7%; with NCI-H460, 101%; with M14, 92.6%; in the assay with HCT-15, 94.1%; with OVCAR-3 it was 101%; in the assay on UO-31 it was 75.2%. The activity at 10 µM is 88.2% in the assay with MDA-MB-468; 82.1% with EKVX; 84.3% with A549/ATCC; 89.6% in the assay on OVCAR-8; 74.1% with ACHN; 81% in the assay on MOLT-4. For the same molecule, the activity at 10 µM in the assay on IGROV1 came to 98.8%; with HCC-2998 it was 110%; in the assay with NCI-H226, 81.8%; with TK-10, 94.6%; with HOP-62, 82%; in the assay on OVCAR-4, 87.9%. Also, the activity at 10 µM in the assay on COLO205 came to 106%.

On to `COc1cc(CNC(=O)CCCC/C=C/C(C)C)ccc1OCc1cn(-c2ccc([N+](=O)[O-])cc2)nn1` [14e, (E)-N-(3-Methoxy-4-((1-(4-nitrophenyl)-1H-1,2,3-triazol-4-yl)methoxy)benzyl)-8methylnon-6-enamide], for which the activity at 10 µM in the assay with SNB-19 stood at 97.4%; in the assay with NCI-H460, 99.8%; in the assay with M14 it was 89.7%; in the assay on HCT-15 it was 96.2%; with OVCAR-3 it was 92.7%; in the assay on UO-31, 60.6%. Further, the activity at 10 µM in the assay on MDA-MB-468 was 77.4%; with EKVX it was 75.3%; in the assay with A549/ATCC, 84.1%; with OVCAR-8, 82.9%; with ACHN it was 82%; in the assay with MOLT-4 it was 79.3%. Further, the activity at 10 µM was 90.4% in the assay on IGROV1; 108% with HCC-2998; 89.6% in the assay on NCI-H226; 92.7% in the assay on TK-10; 80.9% in the assay on HOP-62; 87.2% in the assay on OVCAR-4. For the same molecule, in the assay on COLO205, the activity at 10 µM was found to be 118%.

Take `COc1cc(CNC(=O)CCCC/C=C/C(C)C)ccc1OCc1cn(-c2ccc(C(F)(F)F)cc2)nn1` [14g, (E)-N-(3-Methoxy-4-((1-(4-(trifluoromethyl)phenyl)-1H-1,2,3-triazol-4-yl)methoxy)benzyl)-8-methylnon-6-enamide]: the activity at 10 µM in the assay on SNB-19 was determined as 76.1%; with NCI-H460, 16.7%; in the assay with M14, 97.5%; with HCT-15 it was 59.7%; with OVCAR-3 it was 107%; with UO-31 it was 92.8%. Moreover, the activity at 10 µM in the assay with MDA-MB-468 was determined as 70.2%; with EKVX, 88.2%; in the assay with A549/ATCC, 49%; in the assay with OVCAR-8, 41.1%; with MOLT-4, 80.3%; in the assay with IGROV1, 58.7%. Also, the activity at 10 µM in the assay on HCC-2998 was determined as 94.8%; in the assay with NCI-H226, 53.6%; with TK-10, 20.4%; with HOP-62, 64.6%; in the assay on OVCAR-4 it was 98.6%; with COLO205, 72.6%.

`COc1cc(CNC(=O)CCCC/C=C/C(C)C)ccc1OCc1cn(-c2ccc(Cl)c(Cl)c2)nn1` [14d, (E)-N-(4-((1-(3,4-Dichlorophenyl)-1H-1,2,3-triazol-4-yl)methoxy)-3-methoxybenzyl)-8-methylnon-6-enamide]: the activity at 10 µM came to 87.3% in the assay on SNB-19; 101% with NCI-H460; 92.7% in the assay on M14; 93.6% in the assay on HCT-15; 92.4% in the assay on OVCAR-3; 103% in the assay with UO-31. The activity at 10 µM was determined as 71.6% in the assay with MDA-MB-468; 76.2% with EKVX; 85.9% in the assay with A549/ATCC; 91% with OVCAR-8; 86.4% in the assay on MOLT-4; 104% in the assay with IGROV1. Besides, the activity at 10 µM with HCC-2998 was determined as 98.1%; with NCI-H226 it was 76.6%; in the assay on TK-10, 88.6%; in the assay with HOP-62, 90.4%; in the assay on OVCAR-4, 69.5%; in the assay on COLO205, 111%.

On to `COc1cc(CNC(=O)CCCC/C=C/C(C)C)ccc1OCc1cn(-c2cc(OC)c(OC)c(OC)c2)nn1` [14m, (E)-N-(3-Methoxy-4-((1-(3,4,5-trimethoxyphenyl)-1H-1,2,3-triazol-4-yl)methoxy)benzyl)-8-methylnon-6-enamide], for which the activity at 10 µM in the assay on SNB-19 is 85.1%; with NCI-H460 it was 102%; in the assay with M14 it was 94.5%; with HCT-15, 103%; in the assay on OVCAR-3, 103%; in the assay with UO-31, 117%. Further, the activity at 10 µM was determined as 80.4% with MDA-MB-468; 95.9% with EKVX; 91% in the assay with A549/ATCC; 88.2% in the assay with OVCAR-8; 92% in the assay on MOLT-4; 103% in the assay with IGROV1. In addition, the activity at 10 µM in the assay on HCC-2998 worked out at 91.8%; in the assay with NCI-H226, 91.4%; in the assay with TK-10, 91.6%; in the assay with HOP-62 it was 90.7%; in the assay with OVCAR-4, 103%; in the assay with COLO205, 106%.

Regarding `CCc1ccc(-n2cc(COc3ccc(CNC(=O)CCCC/C=C/C(C)C)cc3OC)nn2)cc1` [14o, (E)-N-(4-((1-(4-Ethylphenyl)-1H-1,2,3-triazol-4-yl)methoxy)-3-methoxybenzyl)-8-methylnon-6-enamide], the activity at 10 µM was 85.7% with SNB-19; 103% in the assay with NCI-H460; 99.8% in the assay on M14; 94.4% with HCT-15; 101% in the assay on OVCAR-3; 93.9% in the assay with UO-31. The activity at 10 µM in the assay on MDA-MB-468 was 79.8%; in the assay with EKVX it was 82.1%; in the assay with A549/ATCC it was 88.3%; in the assay on OVCAR-8, 91.1%; in the assay with MOLT-4, 79.6%; in the assay on IGROV1, 102%. Moreover, the activity at 10 µM in the assay with HCC-2998 came out at 99.7%; in the assay with NCI-H226, 76.7%; in the assay on TK-10 it was 87.4%; in the assay on HOP-62, 94.5%; in the assay with OVCAR-4 it was 89%; in the assay with COLO205, 121%.

As to `COc1cc(CNC(=O)CCCC/C=C/C(C)C)ccc1OCc1cn(-c2ccccc2OC)nn1` [14l, (E)-N-(3-Methoxy-4-((1-(2-methoxyphenyl)-1H-1,2,3-triazol-4-yl)methoxy)benzyl)-8-methylnon-6-enamide], the activity at 10 µM in the assay with SNB-19 was 91.6%; in the assay with NCI-H460 it was 104%; in the assay with M14 it was 96.7%; in the assay on HCT-15, 106%; in the assay with OVCAR-3, 103%; with UO-31, 105%. Also, the activity at 10 µM in the assay on MDA-MB-468 turned out to be 75.5%; in the assay with EKVX, 89.4%; with A549/ATCC, 86%; in the assay on OVCAR-8 it was 82.2%; with MOLT-4 it was 79.7%; with IGROV1 it was 104%. The activity at 10 µM was 117% in the assay on HCC-2998; 80.5% with NCI-H226; 90.2% with TK-10; 88.7% with HOP-62; 100% in the assay on OVCAR-4; 117% with COLO205.
